# Assay outcomes (PubChem)
# HTRA1 inh: inhibitors of human serine peptidase HTRA1; Q92743; recombinant HTRA1, FP-rhodamine activity-based probe, fluorescence polarization; 0.5% of 340,000 active; AID 504803; inhibition, % at 5.96 µM; in the data active means inhibition above about 36%;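 further: 0% = enzyme with DMSO and 100% = wells lacking enzyme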
# mABHD4 FP: ABHD4 (mouse) inhibition, primary FP screen; Q8VD66; purified mABHD4, FP-Rh probe fluorescence polarization; inhibition, % at 8.92 µM; 0.54% of 370,000 active; AID 720543;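 active means inhibition exceeding the mean over every tested compound plus 3 SD, cut at about 30% in these data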;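 further: 0% = plate median of compound wells and 100% = S159A mutant with DMSO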
# Target sequence (Q8VD66 whole entry, looked up): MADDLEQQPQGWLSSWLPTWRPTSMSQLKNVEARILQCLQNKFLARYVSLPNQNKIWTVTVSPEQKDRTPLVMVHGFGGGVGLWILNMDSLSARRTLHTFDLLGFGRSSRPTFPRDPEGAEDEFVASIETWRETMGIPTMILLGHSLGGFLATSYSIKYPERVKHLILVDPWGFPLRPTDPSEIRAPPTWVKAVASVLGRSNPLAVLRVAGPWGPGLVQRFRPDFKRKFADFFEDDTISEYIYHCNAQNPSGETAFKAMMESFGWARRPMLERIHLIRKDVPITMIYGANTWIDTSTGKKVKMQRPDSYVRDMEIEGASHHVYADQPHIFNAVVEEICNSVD
#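 Material: mouse ABHD4 enzyme, wild type; Benchmarks: S159A mutant high control, sample median low control; Buffer or medium: HEPES pH 7.0, NaCl, Pluronic buffer; Signal: fluorescence polarization; Read-out: percent inhibition of probe binding, normalized to plate controls; Timing: pre-incubation 45 min, probe exposure 60 min, at 25 °C; Dosing: 8.92 µM, single dose.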
# Tn6 DDE FP: disrupts Tn6 cyclic peptide binding to fibrin D-Dimer-E complex | inhibition, % at 8.3 µM | Fibrin DD(E) TRITC-Tn6 fluorescence polarization displacement | 0.21% of 370,000 active | P02675;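 active means inhibition above a per-campaign cutoff: mean of compounds within control limits plus 3 SD, cut at about 15% in these data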;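 further: 0% = median of all compound wells on the plate and 100% = blocking peptide control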
# Tn7 DDE FP: disrupts Tn7 cyclic peptide binding to fibrin D-Dimer-E complex. 0.13% of 370,000 active. inhibition, % at 8.3 µM. FP displacement of FITC-Tn7 peptide from fibrin DD(E); 0% = median of compound wells per plate. P02675;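 active means inhibition above the mean of compounds falling within the control limits plus 3 SD of them, cut at about 14% in these data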;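 further: 0% = plate median of compound wells and 100% = 10 µM Aha-Tn7 peptide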
#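 system = human fibrin DD(E) protein | quantity = DD(E) 2 µM final | medium = Tris/NaCl/CaCl2 buffer, pH 7.8 | also added = labelled Tn7 tracer, 0.1 µM | compound dosing = single point at 8.3 µM | timing = compound with protein 10 min, then 3 h after probe, room temperature | signal = FP measurement | benchmarks = Aha-Tn7 high control | repeats = one replicate per compound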
# TCR-CD3 inh: human TCR-CD3 binding inhibition | TAMRA-labeled TCR probe fluorescence, biochemical | inhibition, % at 9.4 µM | 0.37% of 360,000 active; in the data active means inhibition above about 19%;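 further: recombinant mutant TCR 2C K166C tagged with TAMRA read by polarization; 0% = receptor in buffer alone and 100% = receptor with positive control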
# DDE Tn7 confirm: DD(E)-Tn7 binding inhibition, FP confirmation | FP displacement of TRITC-Tn7 peptide from DD(E); 0% set at plate's compound-well median | shares compounds with Tn7 DDE FP | 5% of 460 active | inhibition, % at 8.3 µM;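 active means inhibition above the campaign cutoff, the mean of compounds within control limits plus 3 SD, cut at about 14% in these data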;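 further: 100% = median FP of high control wells holding Aha-Tn7 inhibitor peptide; displacers lower polarization since freed probe rises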
# Tn7 DDE ctr: counter-screen for inhibitors of Tn7 peptide binding to fibrin DD(E) | shares compounds with Tn7 DDE FP | TRITC-Tn7 probe displacement, fluorescence polarization | inhibition, % at 8.3 µM | 3% of 460 active | AID 720633;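 active means inhibition above the cutoff, the mean of compounds lying between the control bounds plus 3 SD of those compounds, cut at about 17% in these data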;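 further: 0% = median of compound sample wells and 100% = excess unlabeled Aha-Tn7 peptide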
# Starred values were filed as active, the others as inactive; . = not tested or not shown. Only some compounds are listed: those with a hit (about 1.3% of all), similar ones and a draw of the others.
SMILES,HTRA1 inh,mABHD4 FP,Tn6 DDE FP,Tn7 DDE FP,TCR-CD3 inh,DDE Tn7 confirm,Tn7 DDE ctr
O=C(CSc1nnc(Cc2ccccc2)o1)NCCN1C(=O)CSC1=O,-2.1,4.4,1.2,16.2*,3.6,9.4,3.6
COc1ccccc1NC(=O)c1cc(S(=O)(=O)N2CCCC2)cn1C,0.2,7.4,4.2,15.1*,-0.1,-4.6,-6.0
CCOC(=O)C1=CN(Cc2ccco2)S(=O)(=O)N(C)C1c1ccc2ccccc2c1 (stereo unspecified),-21.0,-4.8,-1.2,15.4*,-7.2,2.5,-3.4
Cc1cc(Cl)ccc1NC(=O)CCC(=O)N/N=C/c1cc([N+](=O)[O-])ccc1O,8.9,8.5,-0.6,2.5,-5.8,.,.
COC(=O)CCC(=O)OC1(C)C(=O)C=C2C=C(c3ccsc3)OC=C2C1=O (stereo unspecified),30.2,.,.,.,.,.,.
COc1ccccc1N1CCN(CC(=O)c2c(C)[nH]c3ccccc23)CC1,7.6,6.0,0.2,16.0*,-8.2,-2.5,-2.1
Cc1ccc(F)c(S(=O)(=O)NC(=O)C2(C)CCN2C(=O)CCc2ccccc2)c1 (stereo unspecified),.,-11.9,4.5,0.5,-0.5,.,.
COC(=O)c1ccc(C2NC(=O)CCC2[N+](=O)[O-])cc1 (stereo unspecified),17.9,-15.0,-9.5,14.1*,3.9,3.2,-9.9
CCN(Cc1ccccc1)c1ccccc1,-0.5,1.8,-1.2,1.4,2.7,.,.
CC1(c2ccccc2)NC(=O)N(CC(=O)Nc2ccc(N3CCOCC3)cc2N2CCOCC2)C1=O (stereo unspecified),0.2,-6.9,-1.8,13.8*,-4.4,7.0,4.9
O=C(CSc1nnc(NC(=O)C2CC(=O)N(c3ccc(F)cc3)C2)s1)NC1CCCC1 (stereo unspecified),1.0,0.5,10.3,13.9*,7.8,9.0,3.9
O=C(NNC(=O)c1cc(-c2ccccc2)nc2ccccc12)c1csc(N2CCOCC2)n1,-10.2,-8.8,-1.8,14.6*,-3.9,-1.2,-18.2
O=C1N(c2cccc(Cl)c2)C(c2ccc(Cl)cc2)N2CCCN12 (stereo unspecified),-2.5,3.2,0.6,-2.9,-2.8,.,.
Cn1c(=O)c2[nH]c(-c3ccccc3)c(O)c2n(C)c1=O,6.9,11.2,0.8,17.1*,1.1,4.9,-0.9
NNC(=O)c1cc2ccccc2cc1O,30.9,21.1,-0.4,-0.6,4.6,.,.
CCc1nc2ccc(C(=O)Nc3cc(-c4ccccc4)ccc3OC)cn2c1N(C)CCCc1ccccc1,.,15.8,-0.2,-6.2,-0.5,.,.
COc1ccc2cc(C(=O)N3CCCCCC3)sc(=O)c2c1OC,-3.4,4.1,-1.4,-0.5,-3.7,.,.
COc1cccc(/C=C2\SC(=S)N(CC3CCCO3)C2=O)c1 (stereo unspecified),-14.0,-8.8,7.5,-2.9,5.8,.,.
CCC(C)(C)NC(=O)C(c1ccccn1)N(C(=O)c1csnn1)C1CCCCC1 (stereo unspecified),5.7,1.3,2.0,14.2*,7.2,0.6,-2.3
CCN(CC)S(=O)(=O)c1ccc(C(=O)N2CCN(C(=O)c3ccco3)CC2)cc1,3.6,-1.9,-9.4,1.2,-5.8,.,.
N#CCCN(Cc1cccnc1)S(=O)(=O)c1ccc(S(=O)(=O)N2CCCCCC2)cc1,0.5,-11.3,6.1,1.6,-0.3,.,.
COc1ccc(S(=O)(=O)N2CCC(C(=O)N3CCCC3)CC2)cc1Cl,2.1,0.8,-1.2,14.7*,-4.8,4.8,3.1
COc1cccc(C(=O)Oc2c(CN3CCOCC3)cc(Cl)c3cccnc23)c1,35.5,8.8,-1.5,3.0,-3.6,.,.
Cc1ccc(-c2c(C#N)c(N)n(-c3ccc(Cl)cc3)c(=O)c2C#N)cc1,.,1.4,3.2,13.8*,-0.5,-3.4,-7.5
